The subject of series [1] is Canis familiaris. Briefly: Immunostimulatory activity in mongrel dog infected with Trypanosoma cruzi Berenice-78 assessed as reduction in IL10 production in right atrium at 7 mg/kg, po BID after 180 days by semiquantitative RT-PCR. On the set-up: dose 7 mg/kg. The class given is functional, organism-based. Particulars: Canis lupus familiaris, Cardiac atrium. Put shortly: (§1)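 Dogs were euthanized 6 months after the end of treatment. RNA was extracted from the right atrium with acid guanidinium thiocyanate-phenol-chloroform. One microgram was DNase treated and reverse transcribed with oligo(dT) for 1 h at 42°C. IFN-γ or IL-10 cDNA was amplified with 1.5 mM MgCl2: 94°C 5 min, n cycles of 94/57/72°C, final extension 72°C 6 min. Expression was scored semiquantitatively against infected untreated and noninfected dogs.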

Series [2] relates to Canis familiaris. Briefly: Immunostimulatory activity in mongrel dog infected with Trypanosoma cruzi Y assessed as production of antibody IgG at 12 mg/kg, po BID for 90 days measured up to 30 days by ELISA. It is filed as functional, organism-based. On the set-up: dose 12 mg/kg. The settings on record: Canis lupus familiaris. The method in brief:
(§2)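 Serum was taken before inoculation and then monthly until 6 months posttreatment, and stored at −80°C. ELISA plates were coated with alkaline extract of Y-strain parasites grown to exponential phase in LIT medium. Bound total IgG or IgG2 was detected with peroxidase-labeled anti-dog conjugates and read at 490 nm. Cutoff was the mean absorbance of 10 uninfected dogs plus 2 SD.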
(In general: In an ELISA, binding on a coated surface is turned into a signal by an enzyme label.)

Series [3] concerns Canis familiaris. Briefly: Toxicity in mongrel dog infected with Trypanosoma cruzi Y assessed as weight loss at 12 mg/kg, po BID for 90 days started 12 to 22 days postinfection measured after 1 day. It is filed as organism-based, Canis lupus familiaris. On the set-up: dose 12 mg/kg, route oral. Particulars: in vivo, 24 h. Put shortly:
(§3)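 Body weight gain, in kg, was recorded for infected dogs 1 day and 6 months after the end of oral b.i.d. treatment. Treated animals were compared with infected untreated and noninfected control groups.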

The test system of series [4] is Trypanosoma cruzi. Briefly: Antimicrobial activity against Trypanosoma cruzi Y infected in mongrel dog assessed as parasite level in blood of dog at 12 mg/kg, po BID started 12 to 22 days postinfection measured after 30 days by PCR analysis. It is filed as functional. Put shortly:
(§4)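 Blood PCR for T. cruzi on treated dogs (n = 5 per group) at 1 and 6 months posttreatment. Each reaction took 2 μl blood DNA template in Tris-HCl pH 9.0, 75 mM KCl, 3.5 mM MgCl2 and 0.2 mM dNTPs. Cycling was 95°C 5 min, then 2 cycles annealing at 30°C, 33 cycles at 40°C, and 72°C 5 min. Products were run on 6% polyacrylamide and silver stained. Reported as rate of positive animals.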

Series [5] deals with Canis familiaris. Briefly: Immunostimulatory activity in mongrel dog infected with Trypanosoma cruzi Berenice-78 assessed as reduction in INFgamma production in right atrium at 12 mg/kg, po BID after 180 days by semiquantitative RT-PCR. The settings on record: Canis lupus familiaris, Cardiac atrium. The arrangement: dose 12 mg/kg. It is filed as functional, organism-based. Put shortly: as §1

Series [6] has as its system Canis familiaris. Briefly: Toxicity in mongrel dog infected with Trypanosoma cruzi Y assessed as weight loss at po BID for 90 days started 12 to 22 days postinfection measured after 1 day. Particulars: in vivo, 24 h.
For series [7], the system named is Trypanosoma cruzi. Briefly: Antimicrobial activity against Trypanosoma cruzi Berenice-78 infected in mongrel dog assessed as parasite level in blood of dog at 12 mg/kg, po BID started 12 to 22 days postinfection measured after 30 days by PCR analysis. The class given is functional. Put shortly: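 Mongrel dogs (4 months old, five per group) were inoculated with 2.0 × 10^3 Berenice-78 bloodstream trypomastigotes/kg and dosed orally at 12 mg/kg q12h for 90 days, beginning 12–22 days postinfection once parasitemia appeared. Blood was sampled 1 month after treatment. PCR used 2 μl blood DNA, 35 cycles with annealing at 30°C then 40°C, and polyacrylamide gel with silver staining.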

Series [8] deals with Trypanosoma cruzi. Briefly: Antimicrobial activity against Trypanosoma cruzi Berenice-78 infected in mongrel dog assessed as suppression of microbial proliferation at 7 mg/kg, po BID started 12 to 22 days postinfection measured after 1 day. The class given is functional, organism-based. On the set-up: dose 7 mg/kg. The method in brief:
(§5)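 Mongrel dogs, 4 months old, dewormed and vaccinated, were inoculated with 2.0 × 10^3 bloodstream trypomastigotes/kg. Oral b.i.d. (q12h) dosing began 12 to 22 days postinfection, once parasitemia appeared. Dosing ran 90 days at 12 mg/kg and 60 days at 7 mg/kg, with 5 dogs per group. Parasitemia was read by fresh-blood examination of marginal ear vein blood from day 10 of infection until parasites were undetectable.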

Series [9] deals with Trypanosoma cruzi. Briefly: Antimicrobial activity against Trypanosoma cruzi Berenice-78 infected in mongrel dog assessed as suppression of microbial proliferation at 12 mg/kg, po BID started 12 to 22 days postinfection measured after 1 day. It is filed as functional, organism-based. The arrangement: dose 12 mg/kg. Put shortly:
as §5

For series [10], the system named is Canis familiaris. Briefly: Immunostimulatory activity in mongrel dog infected with Trypanosoma cruzi Berenice-78 assessed as reduction in IL10 production in right atrium at 12 mg/kg, po BID after 180 days by semiquantitative RT-PCR. The class given is functional, organism-based. On the set-up: dose 12 mg/kg. The settings on record: Canis lupus familiaris, Cardiac atrium. Put shortly:
as §1

The test system of series [11] is Canis familiaris. Briefly: Immunostimulatory activity in mongrel dog infected with Trypanosoma cruzi Berenice-78 assessed as production of antibody IgG2 at 12 mg/kg, po BID for 90 days measured up to 30 days by ELISA. The class given is functional, organism-based. The arrangement: dose 12 mg/kg. Particulars: Canis lupus familiaris. The method in brief: as §2
Series [12] is described as follows: Half life in mouse. The class given is ADME, organism-based. Particulars: in vivo.
For series [13], the system named is Canis familiaris. Briefly: Toxicity in mongrel dog infected with Trypanosoma cruzi Y assessed as weight loss at 7 mg/kg, po BID for 90 days started 12 to 22 days postinfection measured after 6 months. The arrangement: dose 7 mg/kg, route oral. The class given is organism-based, Canis lupus familiaris. The settings on record: in vivo, 4383 h. The method in brief:
as §3

For series [14], the system named is Canis familiaris. Briefly: Immunostimulatory activity in mongrel dog infected with Trypanosoma cruzi Y assessed as production of antibody IgG2 at 12 mg/kg, po BID for 90 days measured up to 30 days by ELISA. Particulars: Canis lupus familiaris. On the set-up: dose 12 mg/kg. The class given is functional, organism-based. The method in brief: as §2
Series [15] deals with Trypanosoma cruzi. Briefly: Antimicrobial activity against Trypanosoma cruzi Y infected in mongrel dog assessed as parasite level in blood of dog at 12 mg/kg, po BID started 12 to 22 days postinfection measured after 6 months by PCR analysis. The class given is functional. The method in brief: as §4
Series [16] has as its system Trypanosoma cruzi. Briefly: Antitrypanosomal activity against Trypanosoma cruzi Berenice-78 infected in mongrel dog assessed as reduction in parasite-induced intrafascicular collagen deposition in right atrium at 7 mg/kg, po BID after 180 days […]. The class given is functional, organism-based. The arrangement: dose 7 mg/kg. Particulars: Cardiac atrium.

Series [17] deals with Canis familiaris. Briefly: Immunostimulatory activity in mongrel dog infected with Trypanosoma cruzi Y assessed as production of antibody IgG at 7 mg/kg, po BID for 90 days measured up to 30 days by ELISA. It is filed as functional, organism-based. The arrangement: dose 7 mg/kg. The settings on record: Canis lupus familiaris. Put shortly:
as §2

The subject of series [18] is Canis familiaris. Briefly: Immunostimulatory activity in mongrel dog infected with Trypanosoma cruzi Y assessed as production of antibody IgG2 at 7 mg/kg, po BID for 90 days measured up to 30 days by ELISA. Particulars: Canis lupus familiaris. It is filed as functional, organism-based. The arrangement: dose 7 mg/kg. The method in brief: as §2
In series [19] the test system is Canis familiaris. Briefly: Toxicity in mongrel dog infected with Trypanosoma cruzi Berenice-78 assessed as weight loss at 7 mg/kg, po BID for 90 days started 12 to 22 days postinfection measured after 6 months. The class given is organism-based, Canis lupus familiaris. On the set-up: dose 7 mg/kg, route oral. The settings on record: in vivo, 4383 h. Put shortly: as §3

Series [20] relates to Trypanosoma cruzi. Briefly: Antimicrobial activity against Trypanosoma cruzi Y infected in mongrel dog assessed as parasite level in blood of dog at 7 mg/kg, po BID started 12 to 22 days postinfection measured after 30 days by PCR analysis. It is filed as functional. The method in brief: as §4
Series [21] has as its system Trypanosoma cruzi. Briefly: Antimicrobial activity against Trypanosoma cruzi Y infected in mongrel dog assessed as suppression of microbial proliferation at 7 mg/kg, po BID started 12 to 22 days postinfection measured after 1 day. It is filed as functional, organism-based. The arrangement: dose 7 mg/kg. Put shortly: as §5
Series [22] relates to Canis familiaris. Briefly: Immunostimulatory activity in mongrel dog infected with Trypanosoma cruzi Berenice-78 assessed as production of antibody IgG2 at 7 mg/kg, po BID for 90 days measured up to 30 days by ELISA. It is filed as functional, organism-based. On the set-up: dose 7 mg/kg. The settings on record: Canis lupus familiaris. The method in brief: as §2
Series [23] concerns Trypanosoma cruzi. Briefly: Antitrypanosomal activity against Trypanosoma cruzi Y infected in mongrel dog assessed as reduction in parasite-induced intrafascicular collagen deposition at 7 mg/kg, po BID after 180 days […]. On the set-up: dose 7 mg/kg. The class given is functional, organism-based.

Calls of active or inactive are those of the source.

Usually half-life stands for the time needed for the level to fall by half in the phase considered. As to `C[C@@H](c1nc(-c2ccc(C#N)cc2)cs1)[C@](O)(Cn1cncn1)c1ccc(F)cc1F` [RAVUCONAZOLE], the result with Canis familiaris [1], in the series on Canis familiaris [2], in the series with Canis familiaris [5], in the series on Canis familiaris [10], with Canis familiaris [11] and in the series on Canis familiaris [14] was Active. Further, the outcome with Trypanosoma cruzi [16], in the series with Canis familiaris [17], in the series with Canis familiaris [18], with Canis familiaris [22] and in the series with Trypanosoma cruzi [23] was Active. Moreover, the Activity entry with Canis familiaris [3] is “Non-toxic”; with Trypanosoma cruzi [4], 80%; in the series with Canis familiaris [6], “Non-toxic”; in the series on Trypanosoma cruzi [7] it was 100%; in the series on Trypanosoma cruzi [8], “Non-toxic”; in the series on Trypanosoma cruzi [9], “Non-toxic”. Moreover, the Activity entry with Canis familiaris [13] was “Non-toxic”; with Trypanosoma cruzi [15] it was 60%; in the series on Canis familiaris [19] it was “Non-toxic”; in the series with Trypanosoma cruzi [20], 40%; in the series with Trypanosoma cruzi [21] it was “Non-toxic”. The same molecule gave a half-life in series [12] of 4.5 h.
